Results taken from PMC9292719 (Diabetes, Obesity & Metabolism, 2021).
Marks after values point to notes of the source that are not given here.

Legend:
healthy subjects [1] = assay: Safety: treatment-emergent adverse events; type: in vivo, human; details: single s.c. dose 0.2 U/kg; for Headache, number of subjects / Headache, percentage of subjects / Hypoglycaemia, events (one subject each) / Injection site erythema, number of subjects / Injection site erythema, percentage of subjects / Nasopharyngitis, number of subjects / Nasopharyngitis, percentage of subjects: TEAE
Procedure, shortened: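 In a randomized three-period crossover with washouts, each subject received a single 0.2 U/kg s.c. dose per period. Treatment-emergent adverse events were recorded per treatment and graded mild, moderate or severe. They were summarised descriptively by visit/treatment as subject counts, percentages and event numbers.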

[2] = type: in vivo, human
Procedure, shortened: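 Healthy volunteers in a randomized crossover each received a single 0.2 U/kg s.c. dose per period. Plasma was sampled predose and from 5 to 720 min postdose. Insulin aspart, with 15N-labelled internal standard, was captured on anti-insulin antibody magnetic beads and measured by UPLC-MS/MS (range 100-8000 pg/mL). AUC ratios and CIs came from Fieller's theorem. Time endpoints were summarised descriptively by treatment.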

healthy subjects [3] = assay: Pharmacodynamics: automated euglycaemic glucose clamp; type: in vivo, human; details: Ref‐InsAsp‐US vs. Ref‐InsAsp‐EU (N = 65); two-sided 90% CI; Fieller's theorem
Procedure, shortened: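 Healthy adults aged 18-65 with BMI 18.5-29.0 kg/m2 and fasting glucose ≤5.5 mmol/L. Randomized crossover: single 0.2 U/kg s.c. dose per period, 12- to 16-day washout. Before dosing, variable i.v. human insulin brought blood glucose to the 81 mg/dL target. Glucose infusion was then adjusted automatically over a 12 h clamp, GIR logged every minute. Partial-AUC ratios with CIs came from Fieller's theorem.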

[4] = healthy subjects, single s.c. dose 0.2 U/kg, plasma, arithmetic mean (SD)
[5] = Ref‐InsAsp‐US vs. Ref‐InsAsp‐EU (N = 66), two-sided 90% CI, Fieller's theorem

| Substance | Headache, number of subjects (healthy subjects [1]) | Headache, percentage of subjects (healthy subjects [1]) | Hypoglycaemia, events (one subject each) (healthy subjects [1]) | Injection site erythema, number of subjects (healthy subjects [1]) | Injection site erythema, percentage of subjects (healthy subjects [1]) | Nasopharyngitis, number of subjects (healthy subjects [1]) | Nasopharyngitis, percentage of subjects (healthy subjects [1]) | Number of TEAE events (healthy subjects [1]) | Subjects with at least one TEAE, percentage (healthy subjects [1]) | Subjects with at least one treatment‐emergent adverse event (TEAE), number (healthy subjects [1]) | t50%‐early (time to half‐maximum before Cmax) [2, 4] | t50%‐late (time to half‐maximum after Cmax) [2, 4] | tmax (time to maximum observed insulin aspart concentration) [2, 4] | λz (terminal elimination rate constant) [2, 4] | AUCGIR,0‐4h LS‐mean ratio (healthy subjects [3]) | AUCGIR,0‐6h LS‐mean ratio (healthy subjects [3]) | AUCGIR,6h‐last LS‐mean ratio (healthy subjects [3]) | AUC0‐6h LS‐mean ratio [2, 5] | AUC6‐12h LS‐mean ratio [2, 5] |
| --- | --- | --- | --- | --- | --- | --- | --- | --- | --- | --- | --- | --- | --- | --- | --- | --- | --- | --- | --- |
| MYL‐1601D: rapid‐acting human insulin analogue, biosimilar insulin aspart 100 U/mL, produced by recombinant DNA technology utilizing Pichia pastoris (Mylan) | four | 5.7% | one | two | 2.9% | three | 4.3% | 18 events | 15.7% | – | – | – | – | – | – | – | – | – | – |
| Insulin aspart [Ref‐InsAsp‐EU] | eight | 11.9% | – | one | 1.5% | two | 3.0% | 13 events | 19.4% | 13 subjects | 0.45 (0.12) h | 3.1 (0.84) h | 1.10 (0.53) h | 0.86 (0.28) /h | – | – | – | – | – |
| Insulin aspart [Ref‐InsAsp‐US] | five | 7.2% | one | one | 1.4% | none | – | 12 events | 15.9% | 11 subjects | – | 3.13 (0.86) h | 1.11 (0.45) h | 0.82 (0.27) /h | 94.11 (90.37; 97.99) ^b % | 94.81 (91.46; 98.27) ^b % | 101.05 (95.75; 106.64) ^b % | 99.71 (97.90; 101.52) % | 107.18 (83.81; 137.45) % |
